Test results as given in ChEMBL document CHEMBL1212735, “Metronidazole resistance in Prevotella spp. and description of a new nim gene in Prevotella baroniae” (2010).

Assays:
Format in all cases: functional
[1] = tested on: Prevotella buccae; experiment: Antimicrobial activity against Prevotella buccae LBN 465 deficient in nimI gene assessed as inhibition of growth after several passages on plates containing increasing concentration of compound by agar dilution method; details: Segatella buccae
In short: (§1)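 Induction of metronidazole resistance: bacterial suspensions inoculated onto brucella blood agar (5% sheep blood, hemin, vitamin K1) containing metronidazole at increasing concentrations, grown anaerobically at 37°C. Colonies growing at the highest concentration were retested for MIC by CLSI agar dilution on the same agar. Duplicate experiments.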

[2] = tested on: Prevotella bivia; experiment: Antimicrobial activity against Prevotella bivia LBN 332 deficient in nimI gene assessed as inhibition of growth after three consecutive subcultures on compound free medium by agar dilution method
In short: (§2)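 Stability of induced resistance: metronidazole-selected isolates were subcultured three consecutive times on drug-free brucella blood agar (5% sheep blood, hemin, vitamin K1) under anaerobic conditions, then MIC was redetermined by CLSI agar dilution. Resistance was called stable if the MIC held within ±1 dilution. Duplicate experiments.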

[3] = tested on: Prevotella nanceiensis; experiment: Antimicrobial activity against Prevotella nanceiensis LBN 293b deficient in nimI gene assessed as inhibition of growth after three consecutive subcultures on compound free medium by agar dilution method; details: Hoylesella nanceiensis; in short: as §2
[4] = tested on: Prevotella nanceiensis; experiment: Antimicrobial activity against Prevotella nanceiensis LBN 410 deficient in nimI gene assessed as inhibition of growth after three consecutive subcultures on compound free medium by agar dilution method; details: Hoylesella nanceiensis; in short: as §2
[5] = tested on: Prevotella baroniae; experiment: Antimicrobial activity against Prevotella baroniae LBN 432 expressing nim gene assessed as inhibition of growth at 48 hrs by agar dilution method; details: Segatella baroniae, LBN 432, 48 h
In short: (§3)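 Metronidazole MIC by agar dilution (CLSI M11-A7) on brucella agar with 5% sheep blood, hemin and vitamin K1. Plates were read after 48 h at 35°C under anaerobic conditions. Susceptible was MIC ≤ 4 μg/ml and resistant MIC ≥ 8 μg/ml (EUCAST). B. fragilis ATCC 25285T and B. thetaiotaomicron ATCC 29741 were run as controls. Duplicate assays.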

[6] = tested on: Prevotella bivia; experiment: Antimicrobial activity against Prevotella bivia LBN 331 deficient in nim gene assessed as inhibition of growth at 48 hrs by agar dilution method; details: LBN 331, 48 h; in short: as §3
[7] = tested on: Prevotella bivia; experiment: Antimicrobial activity against Prevotella bivia LBN 336 deficient in nim gene assessed as inhibition of growth at 48 hrs by agar dilution method; details: LBN 336, 48 h; in short: as §3
[8] = tested on: Prevotella bivia; experiment: Antimicrobial activity against Prevotella bivia LBN 350 deficient in nim gene assessed as inhibition of growth at 48 hrs by agar dilution method; details: LBN 350, 48 h; in short: as §3
[9] = tested on: Prevotella bivia; experiment: Antimicrobial activity against Prevotella bivia LBN 371 deficient in nim gene assessed as inhibition of growth at 48 hrs by agar dilution method; details: LBN 371, 48 h; in short: as §3
[10] = tested on: Prevotella bivia; experiment: Antimicrobial activity against Prevotella bivia LBN 464 deficient in nim gene assessed as inhibition of growth at 48 hrs by agar dilution method; details: LBN 464, 48 h; in short: as §3
[11] = tested on: Prevotella bivia; experiment: Antimicrobial activity against Prevotella bivia LBN 467 deficient in nim gene assessed as inhibition of growth at 48 hrs by agar dilution method; details: LBN 467, 48 h; in short: as §3
[12] = tested on: Prevotella bivia; experiment: Antimicrobial activity against Prevotella bivia LBP 51 deficient in nim gene assessed as inhibition of growth at 48 hrs by agar dilution method; details: LBP 51, 48 h; in short: as §3
[13] = tested on: Prevotella bivia; experiment: Antimicrobial activity against Prevotella bivia LBP 78 deficient in nim gene assessed as inhibition of growth at 48 hrs by agar dilution method; details: LBP 78, 48 h; in short: as §3
[14] = tested on: Prevotella nanceiensis; experiment: Antimicrobial activity against Prevotella nanceiensis LBN 298 deficient in nim gene assessed as inhibition of growth at 48 hrs by Etest method; details: Hoylesella nanceiensis, LBN 298, 48 h
In short: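 Metronidazole Etest, per the manufacturer's instructions, on brucella blood agar with hemin and vitamin K1. Read after 48 h at 35°C under anaerobic conditions. Breakpoints were ≤ 4 μg/ml susceptible and ≥ 8 μg/ml resistant (EUCAST). Duplicate assays.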

[15] = tested on: Prevotella bivia; experiment: Antimicrobial activity against slow growing colonies of Prevotella bivia LBN 332 deficient in nim gene assessed as inhibition of growth at 48 hrs by agar dilution method; details: LBN 332, 48 h
In short: (§4)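 Slowly growing colonies inside the Etest inhibition zone, seen after prolonged incubation (an additional 72 h after the 48 h reading), were subcultured without antibiotic. They were then retested for metronidazole MIC by agar dilution on supplemented brucella blood agar under anaerobic conditions.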

[16] = tested on: Prevotella bivia; experiment: Antimicrobial activity against slow growing colonies of Prevotella bivia LBN 333 deficient in nim gene assessed as inhibition of growth at 48 hrs by agar dilution method; details: LBN 333, 48 h; in short: as §4
[17] = tested on: Prevotella bivia; experiment: Antimicrobial activity against slow growing colonies of Prevotella bivia LBN 334 deficient in nim gene assessed as inhibition of growth at 48 hrs by agar dilution method; details: LBN 334, 48 h; in short: as §4
[18] = tested on: Prevotella bivia; experiment: Antimicrobial activity against slow growing colonies of Prevotella bivia LBN 339 deficient in nim gene assessed as inhibition of growth at 48 hrs by agar dilution method; details: LBN 339, 48 h; in short: as §4
[19] = tested on: Prevotella bivia; experiment: Antimicrobial activity against slow growing colonies of Prevotella bivia LBN 346 deficient in nim gene assessed as inhibition of growth at 48 hrs by agar dilution method; details: LBN 346, 48 h; in short: as §4
[20] = tested on: Prevotella bivia; experiment: Antimicrobial activity against slow growing colonies of Prevotella bivia LBN 365 deficient in nim gene assessed as inhibition of growth at 48 hrs by agar dilution method; details: LBN 365, 48 h
In short: (§5)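 Metronidazole MIC by agar dilution per CLSI M11-A7 on brucella agar with 5% sheep blood, hemin and vitamin K1. Plates incubated anaerobically at 35°C and read at 48 h, with a second reading after a further 72 h. B. fragilis ATCC 25285T and B. thetaiotaomicron ATCC 29741 served as controls. Done in duplicate; EUCAST breakpoints applied (S ≤4, R ≥8 μg/ml).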

[21] = tested on: Prevotella bivia; experiment: Antimicrobial activity against slow growing colonies of Prevotella bivia LBN 464 deficient in nim gene assessed as inhibition of growth at 48 hrs by agar dilution method; details: LBN 464, 48 h; in short: as §5
[22] = tested on: Prevotella bivia; experiment: Antimicrobial activity against slow growing colonies of Prevotella bivia LBN 467 deficient in nim gene assessed as inhibition of growth at 48 hrs by agar dilution method; details: LBN 467, 48 h; in short: as §5
[23] = tested on: Prevotella bivia; experiment: Antimicrobial activity against slow growing colonies of Prevotella bivia LBN 478 deficient in nim gene assessed as inhibition of growth at 48 hrs by agar dilution method; details: LBN 478, 48 h; in short: as §5
[24] = tested on: Prevotella bivia; experiment: Antimicrobial activity against slow growing colonies of Prevotella bivia LBP 65 deficient in nim gene assessed as inhibition of growth at 48 hrs by agar dilution method; details: LBP 65, 48 h; in short: as §5
[25] = tested on: Prevotella nanceiensis; experiment: Antimicrobial activity against slow growing colonies of Prevotella nanceiensis LBN 298 deficient in nim gene assessed as inhibition of growth at 48 hrs by agar dilution method; details: Hoylesella nanceiensis, LBN 298, 48 h; in short: as §5
[26] = tested on: Prevotella nanceiensis; experiment: Antimicrobial activity against slow growing colonies of Prevotella nanceiensis LBN 410 deficient in nim gene assessed as inhibition of growth at 48 hrs by agar dilution method; details: Hoylesella nanceiensis, LBN 410, 48 h; in short: as §5
[27] = tested on: Prevotella baroniae; experiment: Antimicrobial activity against Prevotella baroniae LBN 432 expressing nimI gene assessed as inhibition of growth after several passages on plates containing increasing concentration of compound by agar dilution method; details: Segatella baroniae; in short: as §1
[28] = tested on: Prevotella baroniae; experiment: Antimicrobial activity against Prevotella baroniae LBP19 expressing nimI gene assessed as inhibition of growth after several passages on plates containing increasing concentration of compound by agar dilution method; details: Segatella baroniae; in short: as §1

Measured: MIC

Cc1ncc([N+](=O)[O-])n1CCO [METRONIDAZOLE]
256 µg/mL: [3] | [4]
128 µg/mL: [1] | [28]
8 µg/mL: [10] | [20] | [23]
64 µg/mL: [27]
16 µg/mL: [11] | [17] | [18] | [19] | [21]
> 256 µg/mL: [2]
2 µg/mL: [5] | [6] | [7] | [8] | [12]
4 µg/mL: [9] | [13] | [14]
32 µg/mL: all other assays above
